Where two headings read alike, the source gives them in different places.
Experiments:
[1] = DPPH radical scavenging assay; conditions: read-out: DPPH radical scavenging IC50 ± SD; DPPH 0.1 mM in MeOH, 60 min, 517 nm
Procedure, shortened: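 Each test compound was prepared at 1.0 mg/mL in DMSO and mixed 1:1 by volume with 0.1 mM DPPH in MeOH. The mixture was kept in the dark at RT for 60 min. Absorbance was read at 517 nm against a DPPH control. % scavenging = (Abs control − Abs sample)/Abs control × 100.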

[2] = system: healthy human breast epithelial (MCF-10 A) cell line; experiment: MTT cytotoxicity assay, MCF-10 A; format: cell-based
Procedure, shortened: (§1)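 Cells came from the Pasteur Institute, Tehran, and were seeded at 5 × 10^4 cells/well. After 24 h, four concentrations of test compound were added in triplicate, with medium-only and 0.5% DMSO controls. Exposure was 48 and 72 h. MTT formazan was dissolved in DMSO and read at 570 nm. IC50 was taken from % inhibition (mean ± SD, n=3). SI = IC50 MCF-10 A / IC50 MCF-7.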

[3] = system: MCF-7 breast cancer cell line; experiment: MTT cytotoxicity assay, MCF-7; format: cell-based, human; conditions: for IC50: Homo sapiens; for Selectivity Index (SI) 48 h: IC50 MCF-10 A / IC50 MCF-7, 48 h; for Selectivity Index (SI) 72 h: IC50 MCF-10 A / IC50 MCF-7, 72 h
Procedure, shortened: as §1

[4] = 48 h, read-out: IC50 ±SD MCF-10 A 48 h
[5] = 72 h, read-out: IC50 ±SD MCF-10 A 72 h
[6] = MCF7, 48 h, read-out: IC50 ±SD MCF-7 48 h
[7] = MCF7, 72 h, read-out: IC50 ±SD MCF-7 72 h

`O=C1O[C@H]([C@@H](O)CO)C(O)=C1O` [ascorbic acid, reference compound] gave an IC50 [1] of 13.6 ± 0.38 µM.

With `COc1cccc2c1C(=O)c1c(O)c3c(c(O)c1C2=O)C[C@@](O)(C(=O)CO)C[C@@H]3O[C@H]1C[C@H](N)[C@H](O)[C@H](C)O1` [Doxorubicin, reference compound] the IC50 [2, 4] was 13.2 ± 0.1 µM, the IC50 [2, 5] was 2.85 ± 0.1 µM and the IC50 [3, 6] was 3.42 ± 0.1 µM. The IC50 [3, 7] was 0.68 ± 0.1 µM, the “Selectivity Index (SI) 48 h” value [3] was 3.86 and the “Selectivity Index (SI) 72 h” value [3] was 4.20.

`NC(=S)N/N=C/c1cc(/N=N/c2ccc(S(N)(=O)=O)cc2)ccc1O` [Compound 3j, 2-((E)-2-hydroxy-5-((E)-(4-sulfamoylphenyl)diazenyl)benzylidene)hydrazine-1-carbothioamide] showed an IC50 [2, 4] of 17.43 ± 0.019 µM, an IC50 [2, 5] of 11.26 ± 0.008 µM and an IC50 [3, 6] of 6.52 ± 0.007 µM. The IC50 [3, 7] was 5.27 ± 0.006 µM, the “Selectivity Index (SI) 48 h” value [3] was 2.67 and the “Selectivity Index (SI) 72 h” value [3] was 2.13. It also gave an IC50 [1] of 12.4 ± 0.55 µM.

Work on `NS(=O)(=O)c1ccc(/N=N/c2ccc(O)c(/C=N/c3ccccc3O)c2)cc1` [Compound 3c, 4-((E)-(4-hydroxy-3-((E)-((2hydroxyphenyl)imino)methyl)phenyl)diazenyl)benzenesulfonamide] yielded an IC50 [2, 4] of 16.82 ± 0.01 µM, an IC50 [2, 5] of 2.23 ± 0.001 µM and an IC50 [3, 6] of 21.16 ± 0.014 µM. For the same molecule, the IC50 [3, 7] was 9.26 ± 0.002 µM, the “Selectivity Index (SI) 48 h” value [3] was 0.79 and the “Selectivity Index (SI) 72 h” value [3] was 0.24. For the same molecule, the IC50 [1] was 13.6 ± 0.95 µM.

With `NS(=O)(=O)c1ccc(/N=N/c2ccc(O)c(/C=N/c3ccc(O)cc3)c2)cc1` [Compound 3a, 4-((E)-(4-hydroxy-3-((E)-((4-hydroxyphenyl)imino)methyl)phenyl)diazenyl)benzenesulfonamide] the IC50 [2, 4] was 11.18 ± 0.012 µM, the IC50 [2, 5] was 1.98 ± 0.002 µM and the IC50 [3, 6] was 10.9 ± 0.005 µM. For the same molecule, the IC50 [3, 7] was 9.49 ± 0.012 µM, the “Selectivity Index (SI) 48 h” value [3] was 1.02 and the “Selectivity Index (SI) 72 h” value [3] was 0.20. For the same molecule, the IC50 [1] was 13.2 ± 0.74 µM.

Work on `COc1ccc(/N=C/c2cc(/N=N/c3ccc(S(N)(=O)=O)cc3)ccc2O)cc1` [Compound 3f, 4-((E)-(4-hydroxy-3-((E)-((4-methoxyphenyl)imino)methyl)phenyl)diazenyl)benzenesulfonamid] yielded an IC50 [2, 4] of 11.01 ± 0.016 µM, an IC50 [2, 5] of 2.67 ± 0.009 µM and an IC50 [3, 6] of 8.94 ± 0.013 µM. For the same molecule, the IC50 [3, 7] was 7.62 ± 0.018 µM, the “Selectivity Index (SI) 48 h” value [3] was 1.23 and the “Selectivity Index (SI) 72 h” value [3] was 0.35. For the same molecule, the IC50 [1] was 14 ± 1.45 µM.
